Published values from different studies.
Each line is one published result; the experiments were not run side by side. In brackets after ≈: the same amount, converted by molar mass.
Organism: Mycobacterium tuberculosis

CC(N)(CO)C(=O)Nc1ccc(C(=O)Nc2ccnc(=O)[nH]2)cc1 (stereo not shown)
IC50 (microbial growth; H37RA): > 100 µM

Cc1ccc(NC(=O)c2cc(N3CCNCC3)cc(C(F)(F)F)c2)cc1Nc1nccn1-c1cc(NC2CC2)ncn1
MIC50 (microbial growth; H37RV): 0.63 µM (≈ 0.364 µg/mL)

[H]/N=C(/N)N[C@H]1[C@H](O)[C@@H](O)[C@H](O[C@@H]2O[C@@H](C)[C@](O)(C=O)[C@H]2O[C@@H]2O[C@@H](CO)[C@H](O)[C@@H](O)[C@@H]2NC)[C@@H](N/C(N)=N\[H])[C@@H]1O
IC50 (microbial growth; H37RV): 0.2 µM

CCOC(=O)c1c(NC(=O)c2c(F)c(F)c(F)c(F)c2F)sc2c1CCN(CC)C2
MIC50 (microbial growth; H37RV): 0.12 µM (≈ 0.0538 µg/mL)

CCCCCCC#Cc1cncc(-c2nnc(SCc3ccc(C#N)cc3)n2C)c1
IC90 (microbial growth; ERDMAN): > 100 µM

c1cc(Cn2cnc3ccccc32)nc(Cn2cnc3ccccc32)c1
MBC (microbial killing; H37RV; 21 days): > 50 µM

Cc1ccc(NC(=O)c2cccc(C(F)(F)F)c2)cc1Nc1nccn1-c1cc(NN2CCN(C)CC2)ncn1
MIC50 (microbial growth; H37RV): 9.67 µM (≈ 5.33 µg/mL)

CO[C@H]1/C=C/O[C@@]2(C)Oc3c(C)c(O)c4c(O)c(c(/C=N/N5CCN(C)CC5)c(O)c4c3C2=O)NC(=O)/C(C)=C\C=C\[C@H](C)[C@H](O)[C@@H](C)[C@@H](O)[C@@H](C)[C@H](OC(C)=O)[C@@H]1C
IC50 (microbial growth; H37RV): 0.004 µM

CNc1cc(-n2nc(C(=O)NCCN3C(C)CCCC3C)cc2Nc2cc(NC(=O)c3cncc(C(C)(C)C)c3)ccc2C)ncn1 (stereo not shown)
MBC (microbial killing; H37RV; 5 days): 1.25 to 2.5 µM

CCCCCCC#Cc1cncc(-c2nnc(SCc3ccc([N+](=O)[O-])cc3)n2C)c1
IC90 (microbial growth; ERDMAN): > 50 µM

CO[C@H]1/C=C/O[C@@]2(C)Oc3c(C)c(O)c4c(O)c(c(/C=N/N5CCN(C)CC5)c(O)c4c3C2=O)NC(=O)/C(C)=C\C=C\[C@H](C)[C@H](O)[C@@H](C)[C@@H](O)[C@@H](C)[C@H](OC(C)=O)[C@@H]1C
inhibition (microbial growth; H37RV; 12.5 µg/mL): 97%

O=C(C[n+]1ccn(Cc2cccc(Cn3cc[n+](CC(=O)c4ccc([N+](=O)[O-])cc4)c3)n2)c1)c1ccc([N+](=O)[O-])cc1
MBC (microbial killing; H37RV; 21 days): 100 µM

CO[C@H]1/C=C/O[C@@]2(C)Oc3c(C)c(O)c4c(O)c(c(/C=N/N5CCN(C)CC5)c(O)c4c3C2=O)NC(=O)/C(C)=C\C=C\[C@H](C)[C@H](O)[C@@H](C)[C@@H](O)[C@@H](C)[C@H](OC(C)=O)[C@@H]1C
IC90 (microbial growth; ERDMAN): 0.035 µM

O=[N+]([O-])c1cc2cc3ccc4oc([N+](=O)[O-])cc4c3cc2o1
MBC (microbial killing; H37RV): 0.062 mg/L

CCCCCCC#Cc1cncc(-c2nnc(SCc3ccc(Cl)c(F)c3)n2C)c1
IC50 (microbial growth; ERDMAN): 5.4 µM

CCc1nc2ccc(Cl)cn2c1C(=O)NCc1ccc(N2CCC(c3ccc(OC(F)(F)F)cc3)CC2)cc1
MIC90 (microbial growth; H37RV): 0.02 µM (≈ 0.0111 µg/mL)

CCCCCCC#Cc1cncc(-c2nnc(SCc3ccc([N+](=O)[O-])o3)n2C2CC2)c1
IC50 (microbial growth; ERDMAN): 0.048 µM

O=C(C[n+]1cn(Cc2cccc(Cn3c[n+](CC(=O)c4ccc([N+](=O)[O-])cc4)c4ccccc43)n2)c2ccccc21)c1ccc([N+](=O)[O-])cc1
MBC (microbial killing; H37RV; 21 days): 50 µM

Cn1c(SCc2ccc(Cl)cc2)nnc1-c1cncc(C#Cc2ccccc2)c1
IC90 (microbial growth; ERDMAN): 4.4 µM

CC[C@@H](CO)NCCN[C@@H](CC)CO
IC50 (microbial growth; H37RV): 1.51 µM

CCCCCCC#Cc1cncc(-c2nnc(Sc3ccc([N+](=O)[O-])cc3[N+](=O)[O-])n2C)c1
IC50 (microbial growth; ERDMAN): 1.1 µM

Cc1cn(-c2cc(C(=O)Nc3ccc(C)c(Nc4nccn4-c4cc(NC5CC5)ncn4)c3)cc(C(F)(F)F)c2)cn1
MBC (microbial killing; H37RV; 5 days): 2.5 to 5 µM
